ChEMBL document CHEMBL4364327, “Discovery of benzimidazole analogs as a novel interleukin-5 inhibitors” (Eur J Med Chem, 2019)

Key:
Type in all cases: cell-based
[1] = target: T1, Interleukin-5 receptor subunit alpha (Mus musculus) (UniProt P21183); test: Inhibition of IL-5 receptor in mouse pro-B Y16 cells assessed as decrease in mIL-5 dependent cell proliferation at 30 uM after 48 hrs in presence of 3 units/ml mIL-5 by WST-1 assay relative to control
T1 sequence (whole entry): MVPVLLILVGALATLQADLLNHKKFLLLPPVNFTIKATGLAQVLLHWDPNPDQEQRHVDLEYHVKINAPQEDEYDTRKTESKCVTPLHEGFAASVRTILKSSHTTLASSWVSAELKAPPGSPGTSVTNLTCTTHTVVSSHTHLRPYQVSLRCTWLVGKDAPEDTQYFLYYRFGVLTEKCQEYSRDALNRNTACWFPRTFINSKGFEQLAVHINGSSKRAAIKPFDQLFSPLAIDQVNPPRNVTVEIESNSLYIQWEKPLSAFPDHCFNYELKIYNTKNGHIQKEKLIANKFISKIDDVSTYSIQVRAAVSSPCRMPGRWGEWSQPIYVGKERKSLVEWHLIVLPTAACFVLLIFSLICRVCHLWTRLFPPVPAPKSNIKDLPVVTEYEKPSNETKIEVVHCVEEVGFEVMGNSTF
How it was run: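 Y16 murine early B-cell line was maintained in RPMI-1640 with 8% FBS and 3 units/mL mIL-5. Cells were washed twice in Hanks', resuspended without IL-5 (viability >95%), and plated at 1 × 10⁴ cells per well. A 3 units/mL mIL-5 solution and sample were added. Control wells received medium in place of sample; blank wells received medium in place of mIL-5. After 48 h at 37 °C, WST-1 was added for 2–4 h and A450 was read.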

[2] = Cytotoxicity against human HCC1395BL cells assessed as inhibition of cell viability at 30 uM measured after 48 hrs by MTT assay; conditions: read-out: INH
How it was run: (§1)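 HCC1395 BL or NCI-BL1184 normal B lymphoblasts were cultured in RPMI-1640 or IMDM with 10% FBS at 37 °C and 5% CO₂, with serum but no IL-5. Cells were exposed to compound for 48 h, then to 0.5 mg/mL MTT for a further 3 h. Values are the mean ± SD of three independent measurements.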

[3] = Cytotoxicity against human NCI-BL1184 cells assessed as inhibition of cell viability at 30 uM measured after 48 hrs by MTT assay; conditions: read-out: INH; how it was run: as §1
[4] = target: T1, Interleukin-5 receptor subunit alpha (Mus musculus); test: Inhibition of IL-5 receptor in mouse pro-B Y16 cells assessed as decrease in mIL-5 dependent cell proliferation at 50 uM after 48 hrs in presence of 3 units/ml mIL-5 by WST-1 assay relative to control

Structure (SMILES) | inhibition [1] [%] | also measured
CC(C)N(CCO)Cc1nc2c(OCC3CCCCC3)cccc2[nH]1 | 10 | –
OCCN(Cc1ccncc1)Cc1nc2c(OCC3CCCCC3)cccc2[nH]1 | 43.3 | –
c1ccc(CNCc2nc3c(OCC4CCCCC4)cccc3[nH]2)cc1 | 49.3 | –
CCCC(CO)NCc1nc2c(OCC3CCCCC3)cccc2[nH]1 (stereo unspecified) | 73.3 | –
CCC(CO)NCc1nc2c(OCC3CCCCC3)cccc2[nH]1 (stereo unspecified) | 94.3 | cytotoxicity at 48 h, 30 µM [2]: 7.5%; cytotoxicity at 48 h, 30 µM [3]: 10.2%
OCCN(Cc1ccccc1)Cc1nc2c(OCC3CCCCC3)cccc2[nH]1 | 62.3 | –
OCC(CC1CCCCC1)NCc1nc2c(OCC3CCCCC3)cccc2[nH]1 (stereo unspecified) | 94.7 | cytotoxicity at 48 h, 30 µM [2]: 12.5%; cytotoxicity at 48 h, 30 µM [3]: 9.8%
COc1ccc(NCc2nc3c(OCC4CCCCC4)cccc3[nH]2)cc1 | 20.3 | –
OCCNCc1nc2c(OCC3CCCCC3)cccc2[nH]1 | 63.3 | –
OCC(Cc1ccccc1)NCc1nc2c(OCC3CCCCC3)cccc2[nH]1 (stereo unspecified) | 81 | –
COc1ccc(CN(CCO)Cc2nc3c(OCC4CCCCC4)cccc3[nH]2)cc1 | 73.3 | –
OCCN(Cc1ccc(Cl)cc1)Cc1nc2c(OCC3CCCCC3)cccc2[nH]1 | 96 | –
OCCCCCNCc1nc2c(OCC3CCCCC3)cccc2[nH]1 | 23.7 | –
O=c1c(-c2ccc(O[C@@H]3O[C@H](CO)[C@@H](O)[C@H](O)[C@H]3O)cc2)coc2cc(O)cc(O)c12 | – | inhibition [4]: 79.1%
CCCC1O[C@@H]2C[C@H]3[C@@H]4CCC5=CC(=O)C=C[C@]5(C)[C@H]4[C@@H](O)C[C@]3(C)[C@]2(C(=O)CO)O1 (stereo partly specified) | – | inhibition [4]: 70.2%
OCC(NCc1nc2c(OCC3CCCCC3)cccc2[nH]1)c1ccccc1 (stereo unspecified) | 77.7 | –
COc1ccc(CNCc2nc3c(OCC4CCCCC4)cccc3[nH]2)cc1 | 43.3 | –
OCCCCNCc1nc2c(OCC3CCCCC3)cccc2[nH]1 | 44.3 | –
OCCC(NCc1nc2c(OCC3CCCCC3)cccc2[nH]1)c1ccccc1 (stereo unspecified) | 64.7 | –
OCCN(Cc1nc2c(OCC3CCCCC3)cccc2[nH]1)C1CCCCC1 | 24 | –
OCCCNCc1nc2c(OCC3CCCCC3)cccc2[nH]1 | 52.7 | –
CC(C)(CO)NCc1nc2c(OCC3CCCCC3)cccc2[nH]1 | 54.7 | –
CCCN(CCO)Cc1nc2c(OCC3CCCCC3)cccc2[nH]1 | 63 | –
CCN(CCO)Cc1nc2c(OCC3CCCCC3)cccc2[nH]1 | 34.7 | –
CN(CCO)Cc1nc2c(OCC3CCCCC3)cccc2[nH]1 | 42 | –
c1ccc(NCc2nc3c(OCC4CCCCC4)cccc3[nH]2)cc1 | 25 | –
OCCN(Cc1nc2c(OCC3CCCCC3)cccc2[nH]1)CC1CCCCC1 | 76.7 | –
